From PubChem BioAssay
MEKK2 mut-MEK5: MEK5 binding signal on mutant MEKK2 PB1, primary screen, biochemical, multiplex bead flow cytometry, Alexa488-MEK5. Alexa488-MEK5 binding to MEKK2 mutant. percent response, % at 10 µM. hit rate 0.35% among 290,000. AID 1530, 2009; in the data active = percent response above about 24%, passing the limit was not always enough
DNA FID counter: compounds displacing fluorescent DNA intercalator, primary screen, artefact control for HCV NS3 helicase inhibitor project, biochemical, FID fluorescence; DNA fluorescent intercalator displacement; inhibition, % at 7.9 µM; hit rate 0.17% among 290,000; AID 1845, 2009; in the data active = inhibition above about 37%;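 also: higher means more ethidium bromide displaced from hairpin DNA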
MEKK3 PB1 HTS: modulators of MEKK3-MEK5 PB1 binding, primary screen, biochemical, wildtype MEKK3, multiplex bead flow cytometry, Alexa488-MEK5. binding response (% of control), % at 10 µM. Mitogen-activated protein kinase kinase kinase 3 (Homo sapiens), Q99759. hit rate 1.4% among 290,000. bead-based flow cytometry, Alexa488-MEK5 binding to MEKK3; actives lie on both sides; 0 = blocked by unlabeled MEK5, 100 = vehicle;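 active = binding response more than 3 SD above or below the average of its plate-row segment, actives on both sides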;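 also: Alexa488 bead fluorescence after subtracting the streptavidin-only scavenger bead signal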
Target sequence (Q99759 whole entry, looked up): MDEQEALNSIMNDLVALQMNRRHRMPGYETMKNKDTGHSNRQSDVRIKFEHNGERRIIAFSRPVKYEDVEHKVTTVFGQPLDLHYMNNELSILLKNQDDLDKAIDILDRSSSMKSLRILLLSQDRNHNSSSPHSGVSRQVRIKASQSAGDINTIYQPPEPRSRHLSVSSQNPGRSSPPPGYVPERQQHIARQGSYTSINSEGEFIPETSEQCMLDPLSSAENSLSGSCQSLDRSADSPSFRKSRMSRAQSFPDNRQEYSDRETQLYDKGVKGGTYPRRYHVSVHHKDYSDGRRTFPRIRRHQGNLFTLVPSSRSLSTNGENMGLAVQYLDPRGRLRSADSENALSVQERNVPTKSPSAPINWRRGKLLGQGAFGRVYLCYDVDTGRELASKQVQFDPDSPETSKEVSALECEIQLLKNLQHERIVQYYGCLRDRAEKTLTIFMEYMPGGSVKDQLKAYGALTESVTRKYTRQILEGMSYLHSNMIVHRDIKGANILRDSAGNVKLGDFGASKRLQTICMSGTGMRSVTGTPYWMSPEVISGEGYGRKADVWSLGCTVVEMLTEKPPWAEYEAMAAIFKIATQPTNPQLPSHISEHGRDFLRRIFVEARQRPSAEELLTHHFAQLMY
HCV NS3 hel inh: inhibitors of HCV NS3 helicase, primary screen, biochemical, Cy5 molecular beacon fluorescence; Hepatitis C virus NS3 helicase; NS3 helicase DNA unwinding; inhibition, % at 10.9 µM; hit rate 0.56% among 290,000; AID 1800, 2009;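 active = inhibition above the mean of all tested compounds plus 3 SD, set per campaign, cut at about 35% in these data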
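Assay system: hepatitis C virus NS3 helicase domain fragment enzyme. Also added: annealed dual-labelled DNA beacon duplex, ATP-started. Timing: 1 h reaction at 25 °C, ATP-initiated. Technique: Cy5 fluorescence at 0 and 60 min, beacon hairpin quenching. Evaluation: % inhibition of unwinding. Replication: one well per compound.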
MEKK2wt PB1 HTS: modulators of MEK5 binding to wildtype MEKK2, primary screen, biochemical, multiplex bead flow cytometry, Alexa488-MEK5 | AID 1531, 2009 | Mitogen-activated protein kinase kinase kinase 2 (Homo sapiens), Q9Y2U5 | hit rate 1.1% among 290,000 | binding response (% of control), % at 10 µM | Alexa488-MEK5 binding to MEKK2 WT; actives lie on both sides; in the data active = binding response below about 67% or above about 130%
T cruzi inh: inhibitors of intracellular T. cruzi growth, primary screen, luminescence, NIH3T3 host cells | T. cruzi beta-gal in NIH3T3, 90 h | inhibition, % (no concentration beside the values) | hit rate 1.4% among 300,000;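 active = mean inhibition across valid replicates above about 55%, limit read from the data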;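 also: signal also drops with host cell toxicity which is not excluded here; higher percent means less beta-gal luminescence so fewer parasites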
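System: Mouse NIH/3T3 fibroblasts infected with β-gal-expressing T. cruzi Tulahuen C4 | Quantity: NIH/3T3 cells, 5,000 per well | Reagent: 5000 reporter trypomastigotes per well | Dosing: Compound pinned at 50 nL/well, DMSO | Schedule: 3 h host attachment, then at least 90 h co-culture | Detection: GalScreen luminescence, 60 min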
MEKK2wt confirm: modulators of MEK5 binding to wildtype MEKK2, confirmation, biochemical, single concentration, multiplex bead flow cytometry. shares compounds with MEKK3 PB1 HTS. Alexa488-MEK5 binding to MEKK2 WT; actives lie on both sides. binding response (% of control), % at 10 µM. hit rate 2.4% among 5,900; in the data active = binding response below about 16% or above about 210%; inactive = in between
MEKK2mut-MEK5: mutant MEKK2 PB1-MEK5 binding signal retest – biochemical, single concentration, multiplex bead flow cytometry, confirmation. AID 1893, 2009. hit rate 2% among 5,900. percent response, % at 10 µM. shares compounds with MEKK3 PB1 HTS. Alexa488-MEK5 binding to MEKK2 mutant; in the data active = percent response mostly above about 71%, no sharp cut-off; inactive = mostly below about 38%;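 also: higher means compound restores mutant binding toward wildtype level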
MEKK3 confirm: MEKK3 wild-type PB1 binding to MEK5, inhibitors, confirmation, biochemical, bead multiplex flow cytometry, single concentration, wildtype. shares compounds with MEKK3 PB1 HTS. Alexa488-MEK5 binding to MEKK3; stronger effect = lower value. binding response (% of control), % at 10 µM. hit rate 1.8% among 5,900. AID 1894, 2009;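 active = binding response below 72% of control, or above a set upper limit, though filed actives all read lower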
Hits are given with their value; 0 = inactive; ? = inconclusive; - = no result shown; [ ] = another dose, or the depositor's remark. Only some compounds are listed: those with a hit (about 4.1% of all), similar ones and a draw of the others.

SMILES	MEKK2 mut-MEK5	DNA FID counter	MEKK3 PB1 HTS	HCV NS3 hel inh	MEKK2wt PB1 HTS	T cruzi inh	MEKK2wt confirm	MEKK2mut-MEK5	MEKK3 confirm
CCC(C)(C(=O)NC1CCCC1)N(C(C)=O)c1ccc(C)cc1 (stereo unspecified)	0	0	2.0[inhibitor]	0	2.0[inhibitor]	0	0	0	0
CCC(C)NC(=O)c1cc2cc3ccc(OC)cc3nc2s1 (stereo unspecified)	0	0	126	0	0	0	0	0	0
c1cn(-c2ccc(-c3ccnc4ncnn34)cc2)cn1	0	0	0	0	0	0	-	-	-
CC(NC(=O)Nc1ccc(F)cc1)C(c1cccs1)N1CCCC1 (stereo unspecified)	0	0	142	0	0	0	0	0	0
CCOC(=O)CSC1=N/C(=C\c2cc(OC)c(OC)c(OC)c2)C(=O)N1C	0	0	153	0	0	0	0	0	0
CCCC(C)NC(=O)COc1ccc(Sc2ccc(OCC(=O)NC(C)CCC)cc2)cc1 (stereo unspecified)	0	0	137	0	0	0	0	0	0
CCOCCCNCC(O)c1ccccc1 (stereo unspecified)	0	0	162	0	0	0	0	0	0
CCOc1ccccc1N(CC(=O)NC(C)(C)C)C(=O)CCC(=O)Nc1nccs1	0	0	0	0	0	0	-	-	-
CS(=O)(=O)N(CC(=O)N1CCCCC1)c1ccc(Cl)c(C(F)(F)F)c1	0	0	0	0	71[inhibitor]	0	0	0	0
Cc1cc2ccccn2c1C(=O)c1cccc([N+](=O)[O-])c1	0	0	0	0	0	0	-	-	-
COc1ccc2nc3cc(Cl)ccc3c(Nc3cc(C(C)C)c(O)cc3C)c2c1	44	0	0	0	146	0	0	75	0
Nc1ccc2c(c1)N1CCN=C1S2	0	0	0	0	0	0	-	-	-
O=C(Nc1cccc(C(F)(F)F)c1)N1CCC(c2nc(-c3ccc(F)cc3)no2)CC1	0	0	0	0	173	0	0	0	0
Cc1oc2c(c1C(=O)c1ccc(Cl)cc1)C(=O)C(=O)c1ccccc1-2	-	0	-	0	-	?	-	-	-
Cc1c(N2C(=O)c3ccc(Br)cc3C2=O)c(=O)n(-c2ccccc2)n1C	0	0	2.0[inhibitor]	0	3.0[inhibitor]	0	0	0	0
CCOc1ccccc1NC(=O)C(OC(=O)c1ccc(NC(=O)CC#N)cc1)c1ccccc1 (stereo unspecified)	-	-	-	-	-	0	-	-	-
O=[N+]([O-])c1ccc(O)c(C=Nc2ccc3oc(Cc4ccc(Cl)cc4)nc3c2)c1	174	0	134	0	0	0	0	0	0
CCOC(=O)c1c(CSC(=N)N)n(-c2ccc(C)cc2)c2cc(Br)c(OC(C)=O)cc12	70.0	0	0	0	232.0	0	212.0	0	0
O=C(Nc1ccccc1)/C(=C/c1ccc2c(c1)OCO2)NC(=O)c1ccco1	0	0	0	0	0	0	-	-	-
O=c1ccn(Cc2ccc(F)cc2)c2ccnc(C(F)(F)F)c12	0	0	0	0	0	0	-	-	-
COc1ccc(C(=O)C[n+]2ccccc2C)cc1	0	0	143	0	0	0	0	0	0
CCOc1ccccc1C(=O)Nc1cccc2ccccc12	0	0	0	0	0	0	-	-	-
